Experimental data reported in ChEMBL document CHEMBL5126663, “Cellular Stress-Induced Metabolites in Escherichia coli” (J Nat Prod, 2022).
Activity calls are given as the source filed them. The calls are words filed in the database; no cut-off is given here.

Key:
[1] = Antioxidant activity assessed as DPPH radical scavenging activity incubated for 35 mins under dark condition; format: functional
Summary of the method: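 DMSO stocks (100 mM) added to freshly prepared 0.2 mM DPPH in methanol, two-fold serially diluted, kept dark 35 min, absorbance read at 517 nm. Background absorbance from a parallel methanol-only (no DPPH) plate subtracted. Scavenging % = 100 × (Acontrol−Asample)/Acontrol; n = 3; ascorbic acid positive control.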

[2] = Increase in IL-17A Katushka/IL-10eGFP/Foxp3RFP reporter mouse cell trace violet-labelled CD4+ T cell derived TGF-beta1/IL-6/IL-23-polarized Th17 cell proliferation at 10 to 20 uM measured after 3 days by flow cytomtery; format: toxicity, cell-based; conditions: th17, 72 h, dose 10-20 µM, time 3 day
Summary of the method: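 Same Th17-polarized, CellTrace Violet-labelled reporter-mouse CD4+ T cells; compound or DMSO added after 1–3 days, then 3 more days culture. Proliferation by flow cytometry as percentage of viable CD4+ cells having undergone 7 or more divisions (CellTrace Violet dilution); n = 4.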

[3] = (§1) Immunomodulatory activity in IL-17A Katushka/IL-10eGFP/Foxp3RFP reporter mouse cell trace violet-labelled CD4+ T cell derived TGF-beta1/IL-6/IL-23-polarized Th17 cells assessed as increase in IL-10 positive cell population at 5 to 20 uM measured after 3 days by flow cytomtery relative to control; format: functional; conditions: dose 5-20 µM; time 3 day
Summary of the method: (§2)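 Naïve CD4+ T cells from spleen and lymph nodes of 2 triple reporter mice, CellTrace Violet-labelled, polarized in Click's medium with 5% FBS, anti-CD3/anti-CD28, anti-IFNγ, anti-IL-4, IL-23, IL-6 and TGF-β1. Compound or DMSO added after 1–3 days, cultured 3 more days; flow cytometry on viable CD4+ cells (IL-17A Katushka, IL-10 eGFP). Fold change vs DMSO; n = 4.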

[4] = as §1, with “in IL-10/IL-17” for “in IL-10”; format: functional; conditions: dose 5-20 µM; time 3 day; summary of the method: as §2
[5] = molecular target: T1, Aryl hydrocarbon receptor (Homo sapiens, UniProt P35869); assay: Agonist activity at AhR in human HT29-Lucia AhR cells measured after 24 hrs by Quanti-luc gold luminescence assay; format: cell-based; conditions: DDE = dose-dependent effect
T1 sequence (P35869 whole entry): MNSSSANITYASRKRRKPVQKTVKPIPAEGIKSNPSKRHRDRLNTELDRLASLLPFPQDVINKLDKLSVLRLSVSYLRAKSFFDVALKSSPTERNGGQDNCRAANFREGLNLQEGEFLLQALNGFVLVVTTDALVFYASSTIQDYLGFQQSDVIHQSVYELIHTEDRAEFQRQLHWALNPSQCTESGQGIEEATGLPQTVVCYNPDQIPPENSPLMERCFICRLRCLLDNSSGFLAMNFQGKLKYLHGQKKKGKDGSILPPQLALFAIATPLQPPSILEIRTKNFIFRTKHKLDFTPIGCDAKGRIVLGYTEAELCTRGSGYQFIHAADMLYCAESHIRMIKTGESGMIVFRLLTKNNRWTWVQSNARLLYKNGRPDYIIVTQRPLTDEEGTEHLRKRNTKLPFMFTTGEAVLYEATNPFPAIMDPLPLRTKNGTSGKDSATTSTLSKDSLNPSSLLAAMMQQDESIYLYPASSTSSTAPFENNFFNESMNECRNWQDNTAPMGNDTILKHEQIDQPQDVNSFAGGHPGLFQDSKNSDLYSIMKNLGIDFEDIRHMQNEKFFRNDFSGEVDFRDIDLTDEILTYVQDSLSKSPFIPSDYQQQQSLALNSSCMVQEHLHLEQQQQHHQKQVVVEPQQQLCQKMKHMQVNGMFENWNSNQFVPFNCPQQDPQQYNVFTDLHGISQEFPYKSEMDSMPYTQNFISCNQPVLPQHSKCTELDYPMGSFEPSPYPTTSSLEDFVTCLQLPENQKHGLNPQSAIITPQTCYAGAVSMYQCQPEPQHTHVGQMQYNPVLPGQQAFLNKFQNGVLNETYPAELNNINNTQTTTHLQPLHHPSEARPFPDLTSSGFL
Summary of the method: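 HT29-Lucia AhR reporter cells seeded ~50,000 cells/well; ligand or DMSO vehicle added (ITE positive control, unstimulated negative control) for 24 h. Secreted Lucia luciferase in supernatant detected with QUANTI-Luc Gold luminescence. Triplicate; expressed as fold-change relative to DMSO-treated cells.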

Th17 [6] = assay: Immunomodulatory activity in IL-17A Katushka/IL-10eGFP/Foxp3RFP reporter mouse cell trace violet-labelled CD4+ T cell derived TGF-beta1/IL-6/IL-23-polarized Th17 cells assessed as increase in IL-17 positive cell population at 5 to 20 uM measured after 3 days by flow cytomtery; format: functional, cell-based; conditions: dose 5-20 µM, time 3.0 day; summary of the method: as §2
Th17 [7] = assay: Immunomodulatory activity in IL-17A Katushka/IL-10eGFP/Foxp3RFP reporter mouse cell trace violet-labelled CD4+ T cell derived TGF-beta1/IL-6/IL-23-polarized Th17 cells assessed as increase in IL-10/IL-17 positive cell population at 5 to 20 uM measured after 3 days by flow cytomtery; format: functional, cell-based; conditions: dose 5-20 µM, time 3.0 day; summary of the method: as §2

O=c1[nH]c(=O)c2nc(-c3ccc(O)cc3)c(=O)n(C[C@H](O)[C@H](O)[C@H](O)CO)c2[nH]1
Activity [1]: Active

O=c1[nH]c(=O)c2nc(-c3c[nH]c4ccccc34)c(=O)n(C[C@H](O)[C@H](O)[C@H](O)CO)c2[nH]1
Activity [2]: Non-Toxic
EC50 [1]: 32 µM
fold change (FC) [3]: 2
fold change (FC) [4]: 2
Activity [5]: Dde

O=c1[nH]c(=O)c2nc(-c3ccccc3)c(=O)n(C[C@H](O)[C@H](O)[C@H](O)CO)c2[nH]1
Activity [1]: Active

O=C1O[C@H]([C@@H](O)CO)C(O)=C1O [ASCORBIC ACID]
Activity (Th17 [6]): Active
Activity (Th17 [7]): Active
EC50 [1]: 30 µM
